According to ChEMBL document CHEMBL3243926, “Prodrugs of 9-beta-D-arabinofuranosyladenine. 1. Synthesis and evaluation of some 5'-(O-acyl) derivatives” (J Med Chem, 1978):
Values after ≈ are worked out from the molar mass of the structure shown.

Tests used:
[1] = Aqueous solubility of the compound at 0.1 M phosphate buffer after 16 hrs by UV spectrometry; format: physicochemical
Method in brief: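 Excess solid (10 mg) was agitated for 16 h with 5 mL of 0.1 M phosphate buffer. The mixture was filtered through sintered glass to remove undissolved solid. Dissolved concentration was determined from UV absorbance against values previously determined in buffer.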

[2] = system: Human alphaherpesvirus 1; assay: Antiviral activity against HSV-1 assessed at 6 ug/ml by plaque reduction assay relative to control; format: functional; design: scale not given: the % may be the effect or the level left
[3] = Aqueous stability of the compound assessed as hydrolysis rate at 25 degC by Arrhenius plot; format: physicochemical; conditions: buffer
Method in brief: (§1)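 Ester hydrolysis was followed at pH 6.56 at 60, 80 and 100 °C by HPLC (40:60 methanol-water, 254-nm detection). First-order rates came from log[ester] vs time. An Arrhenius plot of log rate vs reciprocal temperature (K) was extrapolated to 25 °C.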

[4] = system: Human alphaherpesvirus 1; assay: Antiviral activity against HSV-1 assessed at 0.6 ug/ml by plaque reduction assay relative to control; format: functional; design: scale not given: the % may be the effect or the level left
[5] = molecular target: T1, Adenosine deaminase (Bos taurus, UniProt P56658); assay: Stability of the compound assessed as calf mucosal adenosine deaminase-mediated drug metabolism; format: ADME; conditions: cattle
T1 sequence (P56658 whole entry): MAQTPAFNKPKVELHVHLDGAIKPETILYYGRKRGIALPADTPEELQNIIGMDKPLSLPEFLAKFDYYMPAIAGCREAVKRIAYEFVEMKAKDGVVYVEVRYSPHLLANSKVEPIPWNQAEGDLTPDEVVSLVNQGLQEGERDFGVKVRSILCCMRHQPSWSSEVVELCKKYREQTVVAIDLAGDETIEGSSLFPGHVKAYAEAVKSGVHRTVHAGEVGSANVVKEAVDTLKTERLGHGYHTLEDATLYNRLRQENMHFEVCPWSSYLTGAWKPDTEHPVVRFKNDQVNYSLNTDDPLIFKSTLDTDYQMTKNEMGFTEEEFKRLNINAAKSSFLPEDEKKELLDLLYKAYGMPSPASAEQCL

[6] = Aqueous stability of the compound assessed as time required for 10% decomposition at 25 degC by Arrhenius plot; format: physicochemical; conditions: buffer; method in brief: as §1
[7] = molecular target: T1, Adenosine deaminase; assay: Inhibition of calf mucosal adenosine deaminase
[8] = system: Human alphaherpesvirus 1; assay: Antiviral activity against HSV-1 assessed at 7 ug/ml by plaque reduction assay relative to control; format: functional; design: scale not given: the % may be the effect or the level left
[9] = system: Human alphaherpesvirus 1; assay: Antiviral activity against HSV-1 assessed at 6.5 ug/ml by plaque reduction assay relative to control; format: functional; design: scale not given: the % may be the effect or the level left
[10] = system: Human alphaherpesvirus 1; assay: Antiviral activity against HSV-1 assessed at 2 ug/ml by plaque reduction assay relative to control; format: functional; design: scale not given: the % may be the effect or the level left
[11] = system: Human alphaherpesvirus 1; assay: Antiviral activity against HSV-1 assessed at 20 ug/ml by plaque reduction assay relative to control; format: functional; design: scale not given: the % may be the effect or the level left
[12] = system: Human alphaherpesvirus 1; assay: Antiviral activity against HSV-1 assessed at 17 ug/ml by plaque reduction assay relative to control; format: functional; design: scale not given: the % may be the effect or the level left
[13] = Half life of the compound; format: physicochemical

Structure (SMILES) | solubility at 16 h [1] [µg/mL] | Activity [2] [%] | Stability [5] | Activity [9] [%] | other results
CCCC(=O)OC[C@H]1O[C@@H](n2cnc3c(N)ncnc32)[C@@H](O)[C@@H]1O | 16100 (≈ 47.7 mM) | 67 |  |  | 
CCCCC(=O)OC[C@H]1O[C@@H](n2cnc3c(N)ncnc32)[C@@H](O)[C@@H]1O | 8400 (≈ 23.9 mM) | 100 | Stable |  | Drug degradation [3]: 5.4 ×10⁻⁶ /hr; Activity [4]: 90%; Time [6]: 2.25 yr; Ki [7]: 11 µM
CC(C)CC(=O)OC[C@H]1O[C@@H](n2cnc3c(N)ncnc32)[C@@H](O)[C@@H]1O | 19800 (≈ 56.4 mM) |  | Stable |  | Activity [8]: 53%
CC(C)(C)CC(=O)OC[C@H]1O[C@@H](n2cnc3c(N)ncnc32)[C@@H](O)[C@@H]1O | 7800 (≈ 21.3 mM) |  | Stable | 10 | 
CCC(=O)OC[C@H]1O[C@@H](n2cnc3c(N)ncnc32)[C@@H](O)[C@@H]1O | 9200 (≈ 28.5 mM) | 83 |  |  | 
Nc1ncnc2c1ncn2[C@@H]1O[C@H](CO)[C@@H](O)[C@@H]1O [VIDARABINE] |  | 54 |  | 63 | Activity [4]: 0%; Activity [10]: 64%; Activity [8]: 63%; Activity [11]: 69%; Activity [12]: 100%
Nc1ncnc2c1ncn2[C@@H]1O[C@H](COC(=O)CCc2ccccc2)[C@@H](O)[C@@H]1O | 1500 (≈ 3.76 mM) |  |  |  | Activity [8]: 29%
CC(C)(C)C(=O)OC[C@H]1O[C@@H](n2cnc3c(N)ncnc32)[C@@H](O)[C@@H]1O | 7000 (≈ 19.9 mM) |  | Stable |  | Activity [11]: 11%
CCCCCCCC(=O)OC[C@H]1O[C@@H](n2cnc3c(N)ncnc32)[C@@H](O)[C@@H]1O | 100 (≈ 0.254 mM) |  |  |  | Activity [10]: 45%
CC(=O)OC[C@H]1O[C@@H](n2cnc3c(N)ncnc32)[C@@H](O)[C@@H]1O | 6600 (≈ 21.3 mM) |  |  |  | Activity [12]: 86%
Nc1ncnc2c1ncn2[C@@H]1O[C@H](COC=O)[C@@H](O)[C@@H]1O |  |  |  |  | half-life [13]: 240 h
Nc1ncnc2c1ncn2[C@@H]1O[C@H](COC(=O)c2ccccc2)[C@@H](O)[C@@H]1O | 80 (≈ 0.215 mM) |  |  | 71 | 
CCCCCC(=O)OC[C@H]1O[C@@H](n2cnc3c(N)ncnc32)[C@@H](O)[C@@H]1O | 2500 (≈ 6.84 mM) |  | Stable | 25 | 
